Data reported in ChEMBL document CHEMBL1148638, “Aminopyridine-based c-Jun N-terminal kinase inhibitors with cellular activity and minimal cross-kinase activity” (J Med Chem, 2006).

Assays:
[1] = biological target: Mitogen-activated protein kinase 8 (Homo sapiens, UniProt P45983); assay: Inhibition of JNK1-mediated ATF2 phosphorylation
[2] = biological target: Mitogen-activated protein kinase 9 (Homo sapiens, UniProt P45984); assay: Inhibition of JNK2-mediated ATF2 phosphorylation
[3] = biological target: c-Jun N-terminal kinase, JNK (Homo sapiens, UniProt P45983+P53779+P45984); assay: Inhibition of cJun phosphorylation in HepG2 cell line
Activated CDC42 kinase 1 = Activated CDC42 kinase 1 (Homo sapiens, UniProt Q07912); assay: Inhibition of CDC42
In short: (§1)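 Recombinant kinases were commercial, or baculovirus-expressed and purified by His-tag or GST affinity. Each was incubated 1 h with biotinylated substrate peptide (2 µM), γ-[33P]-ATP (5 µM) and inhibitor (3-10000 nM, 2% DMSO) in 25 mM Hepes pH 7.5, 10 mM MgCl2, Na3VO4. Reactions were stopped with EDTA/NaCl and read by streptavidin FlashPlate capture. IC50 came from titrations, converted to Ki by Cheng-Prusoff.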

[4] = biological target: T1, Calcium/calmodulin-dependent protein kinase type IV (Homo sapiens, UniProt Q16566); assay: Inhibition of CaMK4; in short: as §1
T1 sequence (Q16566 whole entry): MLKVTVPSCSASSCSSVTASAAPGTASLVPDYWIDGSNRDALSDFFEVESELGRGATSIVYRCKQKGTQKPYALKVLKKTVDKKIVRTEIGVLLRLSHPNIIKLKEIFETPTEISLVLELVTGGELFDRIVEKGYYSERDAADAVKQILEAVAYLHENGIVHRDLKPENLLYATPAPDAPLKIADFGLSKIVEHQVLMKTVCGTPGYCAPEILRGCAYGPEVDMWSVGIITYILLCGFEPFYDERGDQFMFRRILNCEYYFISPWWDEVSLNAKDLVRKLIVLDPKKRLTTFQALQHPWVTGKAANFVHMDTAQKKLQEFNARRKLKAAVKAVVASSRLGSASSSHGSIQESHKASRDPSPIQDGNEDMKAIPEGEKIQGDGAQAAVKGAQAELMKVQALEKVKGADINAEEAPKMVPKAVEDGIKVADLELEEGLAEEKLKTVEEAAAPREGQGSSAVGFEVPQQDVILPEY

[5] = biological target: T2, Serine/threonine-protein kinase Sgk1 (Homo sapiens, UniProt O00141); assay: Inhibition of SGK
T2 sequence (O00141 whole entry): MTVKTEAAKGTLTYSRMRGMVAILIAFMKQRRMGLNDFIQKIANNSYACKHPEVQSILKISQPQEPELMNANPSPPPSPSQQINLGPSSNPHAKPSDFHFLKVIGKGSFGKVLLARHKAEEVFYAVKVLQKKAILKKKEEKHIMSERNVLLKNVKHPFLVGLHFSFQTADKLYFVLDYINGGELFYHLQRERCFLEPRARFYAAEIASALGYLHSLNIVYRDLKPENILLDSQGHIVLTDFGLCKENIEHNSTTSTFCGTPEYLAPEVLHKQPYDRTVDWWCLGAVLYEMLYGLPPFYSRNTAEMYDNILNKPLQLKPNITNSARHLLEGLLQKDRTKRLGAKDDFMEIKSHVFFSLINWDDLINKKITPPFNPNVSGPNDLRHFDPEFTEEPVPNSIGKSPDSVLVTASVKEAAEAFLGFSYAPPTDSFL

[6] = Half life in iv dosed Sprague-Dawley rat; type: ADME, organism-based; settings: in vivo
In short: (§2)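 Sprague-Dawley rats received 5 mg/kg intravenously. Half-life is reported in hours. AUC is total drug exposure after iv dosing, from t = 0 to t = ∞, in µg·h/mL.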

[7] = Volume of distribution at steady state in iv dosed Sprague-Dawley rat; type: ADME, organism-based; settings: in vivo, read-out: Vss
[8] = Volume of distribution in iv dosed Sprague-Dawley rat; type: ADME, organism-based; settings: in vivo, read-out: Vdss
[9] = AUC in iv dosed Sprague-Dawley rat; type: ADME, organism-based; settings: plasma; in short: as §2
[10] = Plasma clearance in iv dosed Sprague-Dawley rat; type: ADME, organism-based
[11] = Half life in po dosed Sprague-Dawley rat; type: ADME, organism-based; settings: in vivo
In short: (§3)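 Sprague-Dawley rats were dosed orally. Oral half-life is reported in hours and Cmax as the maximum plasma concentration in µM. AUC is total oral exposure from t = 0 to t = ∞, in µg·h/mL.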

[12] = Cmax in po dosed Sprague-Dawley rat; type: ADME, organism-based; parameters: route oral; settings: in vivo; in short: as §3
[13] = Tmax in po dosed Sprague-Dawley rat; type: ADME, organism-based; settings: in vivo
[14] = AUC in po dosed Sprague-Dawley rat; type: ADME, organism-based; settings: plasma; in short: as §3
[15] = Oral bioavailability in Sprague-Dawley rat; type: ADME, organism-based; settings: in vivo

Sequence of Mitogen-activated protein kinase 8 (P45983 whole entry): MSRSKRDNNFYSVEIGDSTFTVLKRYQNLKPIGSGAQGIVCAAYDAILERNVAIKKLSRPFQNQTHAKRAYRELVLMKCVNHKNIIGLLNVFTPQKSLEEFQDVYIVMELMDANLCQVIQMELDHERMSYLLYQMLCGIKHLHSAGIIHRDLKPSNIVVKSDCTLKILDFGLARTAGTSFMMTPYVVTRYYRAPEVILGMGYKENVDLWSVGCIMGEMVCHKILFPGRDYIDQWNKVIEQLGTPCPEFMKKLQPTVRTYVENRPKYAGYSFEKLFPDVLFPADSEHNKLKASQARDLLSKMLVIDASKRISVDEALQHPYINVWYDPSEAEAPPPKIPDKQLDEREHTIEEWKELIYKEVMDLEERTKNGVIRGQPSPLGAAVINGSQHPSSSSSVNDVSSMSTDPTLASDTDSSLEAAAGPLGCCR
Sequence of Mitogen-activated protein kinase 9 (P45984 whole entry): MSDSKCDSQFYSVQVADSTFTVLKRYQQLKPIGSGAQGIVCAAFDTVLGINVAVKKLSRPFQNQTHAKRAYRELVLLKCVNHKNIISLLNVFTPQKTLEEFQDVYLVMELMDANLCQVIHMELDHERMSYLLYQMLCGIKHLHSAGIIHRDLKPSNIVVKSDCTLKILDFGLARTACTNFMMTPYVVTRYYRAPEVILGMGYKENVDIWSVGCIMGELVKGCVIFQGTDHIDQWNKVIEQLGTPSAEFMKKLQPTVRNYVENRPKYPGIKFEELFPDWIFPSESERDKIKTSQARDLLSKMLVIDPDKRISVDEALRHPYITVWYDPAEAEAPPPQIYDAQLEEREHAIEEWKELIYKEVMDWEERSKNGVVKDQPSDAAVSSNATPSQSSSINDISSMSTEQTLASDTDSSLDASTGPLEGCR
Sequence of Activated CDC42 kinase 1 (Q07912 whole entry): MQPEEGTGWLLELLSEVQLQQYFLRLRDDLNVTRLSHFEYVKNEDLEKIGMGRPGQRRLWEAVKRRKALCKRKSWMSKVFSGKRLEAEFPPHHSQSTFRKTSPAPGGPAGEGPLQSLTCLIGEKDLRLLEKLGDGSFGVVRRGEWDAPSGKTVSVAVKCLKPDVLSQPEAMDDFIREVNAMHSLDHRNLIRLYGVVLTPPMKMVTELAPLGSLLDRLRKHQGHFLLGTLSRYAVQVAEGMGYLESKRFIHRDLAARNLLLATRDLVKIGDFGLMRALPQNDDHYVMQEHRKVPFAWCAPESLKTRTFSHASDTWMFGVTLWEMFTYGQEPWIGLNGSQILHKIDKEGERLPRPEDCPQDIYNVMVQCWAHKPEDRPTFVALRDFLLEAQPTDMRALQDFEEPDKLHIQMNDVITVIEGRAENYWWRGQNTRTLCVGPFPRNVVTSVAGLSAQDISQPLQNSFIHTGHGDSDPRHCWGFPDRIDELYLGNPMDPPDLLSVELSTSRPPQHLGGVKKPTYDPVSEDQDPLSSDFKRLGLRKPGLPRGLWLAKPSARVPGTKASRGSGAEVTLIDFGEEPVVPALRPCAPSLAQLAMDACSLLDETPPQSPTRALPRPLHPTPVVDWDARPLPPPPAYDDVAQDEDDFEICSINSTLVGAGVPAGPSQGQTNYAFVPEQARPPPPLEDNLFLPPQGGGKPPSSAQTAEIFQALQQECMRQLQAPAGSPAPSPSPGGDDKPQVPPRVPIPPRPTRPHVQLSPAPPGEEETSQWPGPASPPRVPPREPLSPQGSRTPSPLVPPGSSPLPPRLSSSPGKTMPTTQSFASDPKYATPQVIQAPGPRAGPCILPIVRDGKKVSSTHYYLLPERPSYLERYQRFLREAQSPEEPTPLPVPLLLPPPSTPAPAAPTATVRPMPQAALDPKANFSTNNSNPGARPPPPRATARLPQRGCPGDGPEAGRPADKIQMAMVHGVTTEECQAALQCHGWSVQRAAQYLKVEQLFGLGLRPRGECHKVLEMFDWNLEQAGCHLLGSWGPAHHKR

Compound | IC50 [1] [nM] | IC50 [2] [nM] | also measured
CCOc1nc(NC(=O)Cc2cccc(C)c2)cc(N)c1C#N | 420 | 790 | 
CCOc1nc(NC(=O)Cc2cc(C)ccc2C)cc(N)c1C#N | 4400 | > 10000 | 
CCOc1nc(NC(=O)Cc2ccccc2C)cc(N)c1C#N | 400 | 740 | 
CC(=O)Nc1cc(N)c(C#N)c(OCCN(C)C)n1 | > 10000 | > 10000 | 
CCOc1nc(NC(=O)CN2CCOCC2)cc(N)c1C#N | 270 | 1200 | 
CCOc1nc(NC(=O)C(C)C)cc(N)c1C#N | 4000 | 8400 | 
CC(=O)Nc1cc(N)c(C#N)c(NC(C)C)n1 | 910 | 3000 | 
CCOc1nc(NCCc2cc(OC)ccc2OC)cc(N)c1C#N | > 10000 | > 10000 | 
CCOc1nc(NC(=O)Cc2ccc(C)cc2)cc(N)c1C#N | 190 | 360 | EC50 [3]: 3400 nM
CCOc1nc(NC(=O)Cc2cccc(OC)c2)cc(N)c1C#N | 210 | 310 | EC50 [3]: 2500 nM
CCOc1nc(NC(=O)Cc2ccc(Cl)cc2)cc(N)c1C#N | 580 | 610 | 
CCOc1nc(NC(=O)CN(CC)CC)cc(N)c1C#N | 2700 | 6300 | 
CCOc1nc(NC(=O)Cc2cc(OC)c([N+](=O)[O-])cc2OC)cc(N)c1C#N | 69 | 100 | EC50 [3]: 910 nM
CCCCNC(=O)C1CCN(CC(=O)Nc2cc(N)c(C#N)c(OCC)n2)CC1 | 69 | 180 | EC50 [3]: > 10000 nM
CCOc1nc(NC(=O)Cc2cc(OC)c(NC(C)=O)cc2OC)cc(N)c1C#N | 35 | 26 | EC50 [3]: 280 nM
CCOc1nc(NC(=O)CN2CCC(O)CC2)cc(N)c1C#N | 300 | 640 | 
CCCc1nc(NC(C)=O)cc(N)c1C#N | > 10000 | > 10000 | 
CCOc1nc(NC(=O)CC(C)C)cc(N)c1C#N | 1400 | 3500 | 
CCOc1cccc(NC(C)=O)n1 |  | > 10000 | 
CC(=O)Nc1cc(N)c(C#N)c(OCCC(=O)O)n1 | 4800 | 4900 | 
COc1nc(NC(C)=O)cc(N)c1C#N | 2200 | 4500 | 
COc1ccc(OC)c(CC(=O)Nc2cc(N)c(C#N)c(OCCO)n2)c1 | 74 | 240 | EC50 [3]: 1600 nM
CCCCC(=O)Nc1nc(OCC)c(C#N)c(N)c1Cl | > 10000 | > 10000 | 
CCCCC(=O)N(C)c1cc(N)c(C#N)c(OCC)n1 | > 10000 | > 10000 | 
CCOc1nc(NC(=O)Cc2cccc(Cl)c2)cc(N)c1C#N | 300 | 900 | 
CCOc1nc(NC(=O)Cc2ccccc2OC)cc(N)c1C#N | 120 | 260 | EC50 [3]: 1400 nM

Compound | IC50 [1] [nM] | IC50 [2] [nM] | also measured
CCNC(=O)Nc1cc(N)c(C#N)c(OCC)n1 | > 10000 | > 10000 | 
CCOc1nc(NC(=O)OC)cc(N)c1C#N | > 10000 | > 10000 | 
COc1ccc(OC)c(CC(=O)Nc2cc(N)c(C#N)cn2)c1 | 2600 | 5100 | 
CCCCN(CCCC)CC(=O)Nc1cc(N)c(C#N)c(OCC)n1 | 3500 | > 10000 | 
CCCCNCC(=O)Nc1cc(N)c(C#N)c(OCC)n1 | 6300 | > 10000 | 
CCOc1nc(NC(C)=O)cc(C)c1C#N | > 10000 | > 10000 | 
CCOc1nc(NC(=O)Cc2ccccc2)cc(N)c1C#N | 570 | 770 | 
COCCOc1nc(NC(=O)Cc2cc(OC)ccc2OC)cc(N)c1C#N | 110 | 270 | EC50 [3]: 1400 nM
CCOc1nc(NC(=O)Cc2ccccc2Cl)cc(N)c1C#N | 1100 | 4900 | 
CC(=O)Nc1cc(N)c(C#N)c(OC2CCOC2)n1 (stereo not drawn) | 890 | 2900 | 
CCOc1nc(NC(=O)CN2CCC(C(=O)NC(C)C)CC2)cc(N)c1C#N | 87 | 130 | EC50 [3]: 3900 nM
CCCCSc1nc(NC(C)=O)cc(N)c1C#N | 8900 | > 10000 | 
CCCCC(=O)Nc1cc(N)c(C#N)c(OCC)n1 | 350 | 690 | 
CCOc1cc(NC(C)=O)nc(N)c1C#N | > 10000 | > 10000 | 
COc1cc(S(C)(=O)=O)c(OC)cc1CC(=O)Nc1cc(N)c(C#N)c(OC(C)C)n1 |  |  | Ki (Activated CDC42 kinase 1): > 9500 nM; Ki [4]: > 8600 nM; Ki [5]: > 9400 nM; half-life [6]: 2 h; Vd [7]: 1.6 L/kg; Vd [8]: 8.6 L/kg; AUC [9]: 2200 ng·h/mL; clearance [10]: 50 mL/min/kg; half-life [11]: 2.9 h; Cmax [12]: 80 nM; Tmax [13]: 0.75 h; AUC [14]: 120 ng·h/mL; bioavailability [15]: 5.7%
CC(=O)Nc1cc(N)c(C#N)c(OC(C)C)n1 | 310 | 470 | 
CCCCOc1nc(NC(C)=O)cc(N)c1C#N | 2100 | 4660 | 
CCOc1nc(NC(=O)Cc2cc(Br)ccc2Br)cc(N)c1C#N | 3000 | > 10000 | 
CCNc1nc(NC(C)=O)cc(N)c1C#N | 2400 | > 10000 | 
COc1ccc(OC)c(CC(=O)Nc2cc(N)c(C#N)c(OCCS(C)(=O)=O)n2)c1 | 400 | 740 | 
COc1ccc(OC)c(CC(=O)Nc2cc(N)c(C#N)c(Br)n2)c1 | 1700 | > 10000 | 
CCOc1nc(NC(=O)Cc2cc(OC)c(Br)cc2OC)cc(N)c1C#N |  | 160 | EC50 [3]: 890 nM
CCCN(CCO)CC(=O)Nc1cc(N)c(C#N)c(OCC)n1 | 160 | 740 | EC50 [3]: 5500 nM
CCOc1nc(NC(=O)CN2CCCCC2)cc(N)c1C#N | 510 | 3400 | 
CCOc1nc(NC(=O)Cc2ccc(OC)cc2)cc(N)c1C#N | 180 | 274 | EC50 [3]: 1400 nM
